Data published in ChEMBL document CHEMBL2146477, “Antimicrobial Activity of Adenine-Based Inhibitors of NAD(+)-Dependent DNA Ligase” (ACS Med Chem Lett, 2012).
Converted amounts (≈) assume the structure as drawn.

Legend:
[1] = Inhibition of NAD-dependent LigA in Streptococcus pneumoniae SPN100 after 20 mins by FRET assay
Procedure, shortened: (§1)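 LigA enzyme assay with NAD+ at a low multiple of its Km (around 1–10 μM). Percent inhibition was measured at 2-fold serial dilutions of compound, and IC50 was interpolated. The reported value is the geometric mean of at least 2 determinations.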

[2] = Inhibition of NAD-dependent LigA in AcrABTolC deficient Haemophilus influenzae HIN101 after 20 mins by FRET assay; procedure, shortened: as §1
Haemophilus influenzae [3] = assay: Antibacterial activity against AcrABTolC deficient Haemophilus influenzae HIN101 by NCCLS broth microdilution method; type: functional
Haemophilus influenzae [4] = assay: Antibacterial activity against Haemophilus influenzae HIN102 overexpressing LigA by NCCLS broth microdilution method; type: functional
Procedure, shortened: (§2)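 MIC measured on the LigA-overexpressing strain, in duplicate on different days. The reported MIC is the geometric mean of the two. The maximum test concentration was 64 μg/mL.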

Haemophilus influenzae [5] = assay: Ratio of MIC for AcrABTolC deficient Haemophilus influenzae HIN101 to MIC for Haemophilus influenzae HIN102 overexpressing LigA; type: functional
Procedure, shortened: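 MICs for parental HIN101 and isogenic LigA-overexpressing HIN102 were each run in duplicate on different days, up to 64 μg/mL, using geometric-mean values. A difference of at least 4-fold on both occasions was taken to mean the LigA mode of action in the parental strain.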

Streptococcus pneumoniae [6] = assay: Antibacterial activity against Streptococcus pneumoniae SPN100 by NCCLS broth microdilution method; type: functional
Streptococcus pneumoniae [7] = assay: Ratio of MIC for Streptococcus pneumoniae SPN102 to MIC for Streptococcus pneumoniae SPN100
Streptococcus pneumoniae [8] = assay: Antibacterial activity against Streptococcus pneumoniae SPN102 overexpressing LigA by NCCLS broth microdilution method; type: functional; procedure, shortened: as §2

Row | Compound | IC50 [1] | IC50 [2] | MIC (Haemophilus influenzae [3]) | MIC (Haemophilus influenzae [4]) | Ratio (Haemophilus influenzae [5]) | MIC (Streptococcus pneumoniae [6]) | Ratio (Streptococcus pneumoniae [7]) | MIC (Streptococcus pneumoniae [8])
1 | Nc1nc(OC2CCC3CCCCC3C2)nc2c1ncn2C1CCCO1 (stereo not given) | 60 nM | 860 nM | 8 µg/mL (≈ 22.4 µM) | 8 µg/mL (≈ 22.4 µM) | 16 | 2 µg/mL (≈ 5.6 µM) |  | 
2 | C[C@H]1O[C@@H](n2cnc3c(N)nc(OC4CCC5CCCCC5C4)nc32)[C@H](O)[C@@H]1O (stereo not given in full) | 40 nM | 260 nM | 8 µg/mL (≈ 19.8 µM) | 32 µg/mL (≈ 79.3 µM) | 16 | 0.5 µg/mL (≈ 1.24 µM) |  | 
3 | C[C@H]1O[C@@H](n2cnc3c(N)nc(OCC45CC6CC(CC(C6)C4)C5)nc32)[C@H](O)[C@@H]1O | 200 nM | 1700 nM | 32 µg/mL (≈ 77 µM) |  |  | 2 µg/mL (≈ 4.81 µM) |  | 
4 | Nc1nc(OC2CCC3CCCCC3C2)nc2c1ncn2[C@@H]1O[C@H](CO)[C@@H](O)[C@H]1O (stereo not given in full) | 80 nM | 400 nM | 16 µg/mL (≈ 38.1 µM) |  |  | 1 µg/mL (≈ 2.38 µM) |  | 
5 | C[C@H]1O[C@@H](n2cnc3c(N)nc(OC4CCCC4)nc32)[C@H](O)[C@@H]1Oc1ccccc1 | 50 nM | 1300 nM | 64 µg/mL (≈ 156 µM) |  |  | 2 µg/mL (≈ 4.86 µM) |  | 
6 | Nc1nc(OC2CCCC2)nc2c1ncn2[C@@H]1O[C@H](CO)[C@@H](F)[C@H]1O | 100 nM | 300 nM | 8 µg/mL (≈ 22.6 µM) | > 64 µg/mL | 16 | 4 µg/mL (≈ 11.3 µM) | 64 | > 64 µg/mL
7 | C[C@H]1O[C@@H](n2cnc3c(N)nc(OC4CCCC4)nc32)[C@H](O)[C@@H]1CC1CCCCC1 | 300 nM |  |  |  |  | 16 µg/mL (≈ 38.5 µM) | 64 | 16 µg/mL (≈ 38.5 µM)
8 | Nc1nc(OC2CCC3CCCC3C2)nc2c1ncn2C1CCCO1 (stereo not given) | 200 nM |  |  |  |  | 4 µg/mL (≈ 11.6 µM) | 64 | 32 µg/mL (≈ 93.2 µM)
